The values that follow come from ChEMBL document CHEMBL1146034, “Synthesis, DNA affinity, and antiprotozoal activity of linear dications: Terphenyl diamidines and analogues” (J Med Chem, 2006).

Active and inactive are the calls of the source. The calls are words filed in the database; no cut-off is given here.

For one data set, the system named is Plasmodium falciparum. Nature of the data set: Antiprotozoal activity against Plasmodium falciparum K1. It counts as functional, organism-based. A digest of the protocol:
(§1)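 Run in vitro against T. b. rhodesiense strain STIB900 or P. falciparum strain K1. Values are from duplicate determinations.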

Data set [1] relates to Mus musculus. The data set is described as follows: Antiprotozoal activity in mouse infected with Trypanosoma brucei rhodesiense STIB900 measured as survival upto 60 days at 5 mg/kg, ip. It counts as functional, organism-based. Further details: dose 5 mg/kg. A digest of the protocol:
(§2)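 Acute mouse model of T. b. rhodesiense STIB900 infection. Compound was given for 4 days, either intraperitoneally or orally, at the stated dose, with untreated infected controls. Read-outs were the number of mice alive and parasite-free at 60 days and the average days of survival.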

The test system of data set [2] is Mus musculus. The data set is described as follows: Antiprotozoal activity in mouse infected with Trypanosoma brucei rhodesiense STIB900 measured as average days of survival at 5 mg/kg, ip. It counts as functional. The conditions noted are these: route intraperitoneal. A digest of the protocol: (§3)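 Acute STIB900 mouse model. Dosing ran for 4 days, given ip or po. The read-out was average days of survival post infection. Mice surviving 60 days parasite-free were scored as cures. Untreated infected mice served as controls.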

Data set [3] deals with Mus musculus. Nature of the data set: Antiprotozoal activity in mouse infected with Trypanosoma brucei rhodesiense STIB900 measured as average days of survival at 25 mg/kg, po. It counts as functional. The procedure, abridged:
as §3

A short description of data set [4]: Half life in B6C3F1 mouse liver microsome. The conditions noted are these: liver microsomes. It counts as ADME. A digest of the protocol: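 Pooled male B6C3F1 mouse liver microsomes (0.5 mg/mL protein) in 100 mM phosphate pH 7.4 with 5 mM MgCl2 and 0.5% DMSO, run in duplicate. After 3 min preincubation at 37 °C, 2 mM NADPH started the reaction. Acetonitrile quench at 0–30 min, then LC-MS/MS (positive MRM). t1/2 = 0.693/slope of ln % parent remaining versus time.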
For orientation: Microsomes from liver hold many membrane-bound enzymes, among them those of drug oxidation.

For data set [5], the system named is Trypanosoma brucei rhodesiense. The data set is described as follows: Antiprotozoal activity against Trypanosoma brucei rhodesiense STIB900. It counts as functional, organism-based. The procedure, abridged:
as §1

The test system of another data set is L6. The data set is described as follows: Cytotoxicity against rat L6 cells. It counts as functional, cell-based.
In data set [6] the test system is Mus musculus. Nature of the data set: Antiprotozoal activity in mouse infected with Trypanosoma brucei rhodesiense STIB900 measured as average days of survival at 20 mg/kg, ip. Conditions: route intraperitoneal. It counts as functional. The procedure, abridged:
as §3

The subject of data set [7] is Mus musculus. The data set is described as follows: Antiprotozoal activity in mouse infected with Trypanosoma brucei rhodesiense STIB900 measured as survival upto 60 days at 20 mg/kg, ip. More on the design: dose 20 mg/kg. It counts as functional, organism-based. The procedure, abridged:
as §2

In data set [8] the test system is Mus musculus. Nature of the data set: Antiprotozoal activity in mouse infected with Trypanosoma brucei rhodesiense STIB900 measured as survival upto 60 days at 25 mg/kg, po. It counts as functional, organism-based. Further details: dose 25 mg/kg. The procedure, abridged:
as §2

The test system of data set [9] is Mus musculus. Nature of the data set: Antiprotozoal activity in mouse infected with Trypanosoma brucei rhodesiense STIB900 measured as survival upto 60 days at 100 mg/kg, po. Further details: dose 100 mg/kg. It counts as functional, organism-based. A digest of the protocol: as §2
The test system of data set [10] is Mus musculus. The data set is described as follows: Antiprotozoal activity in mouse infected with Trypanosoma brucei rhodesiense STIB900 measured as average days of survival at 100 mg/kg, po. Further details: dose 100 mg/kg, route oral. It counts as organism-based. The conditions noted are these: in vivo. A digest of the protocol: as §3

Compound `N=C(N)c1ccc(-c2cnc(-c3ccc(C(=N)N)cc3)nc2)cc1` gave a concentration for half-maximal inhibition (IC50) in the data set on Plasmodium falciparum of 0.0005 µM. The result with Mus musculus [1] was inactive. Also, the Survival in the data set on Mus musculus [2] amounted to 23.5 days.
For the compound `CONC(=N)c1ccc(-c2ccc(-c3ccc(C(=N)NOC)cc3)o2)cc1` [PAFURAMIDINE], in the data set with Mus musculus [3], the Survival was over 60 days. In addition, the half-life in [4] was under 0.25 h.
Consider `N=C(N)c1ccc(-c2ccc(-c3ccc(C(=N)N)o3)cn2)cc1`, for which the concentration for half-maximal inhibition (IC50) is 0.002 µM in [5], 0.01 µM with Plasmodium falciparum and 30.9 µM with L6. Also, the Survival was over 53.5 days in the data set on Mus musculus [6] and over 41.75 days in the data set with Mus musculus [2].
In the case of `N=C(N)c1ccc(-c2ccc(-c3ccc(C(=N)N)o3)cc2)cc1`, the half-inhibitory concentration (IC50) in data set [5] turned out to be 0.005 µM; in the data set on Plasmodium falciparum, 0.001 µM; in the data set on L6 it was 56.1 µM. Further, the result in the data set on Mus musculus [7] was inactive. The compound further registered a Survival with Mus musculus [6] of 21.25 days.
Turning to `N=C(N)c1ccc(-c2ccc(-c3ccc(C(=N)N)cc3)c(F)c2)cc1`, the 50% inhibitory concentration (IC50) in data set [5] stood at 0.002 µM; in the data set on Plasmodium falciparum, 0.001 µM. In addition, in the data set on Mus musculus [1], the outcome was inactive. The compound further came in with a Survival in the data set with Mus musculus [2] of over 51.75 days.
Take `COc1cc(-c2ccc(C(=N)N)cc2)c(OC)cc1-c1ccc(C(=N)N)cc1`: the values for the IC50 (in [5]; in the data set with Plasmodium falciparum; in the data set on L6) were 0.015 µM, 0.037 µM and over 100 µM, respectively. This compound returned a Survival in the data set on Mus musculus [2] of over 51.75 days.
Take `N=C(NO)c1ccc(-c2ccc(-c3ccc(/C(N)=N\O)cc3)cc2C(F)(F)F)cc1`: the 50% inhibitory concentration (IC50) in data set [5] stood at 29.9 µM; in the data set with Plasmodium falciparum, 3.1 µM; in the data set with L6 it was 13.3 µM. In the data set with Mus musculus [8], the outcome was inactive. Besides, the Survival in the data set with Mus musculus [3] came to 9 days.
In the case of `N=C(NO)c1ccc(-c2ccc(-c3ccc(/C(N)=N/O)cc3)cc2)o1`, the IC50 was 67 µM in [5] and 6.6 µM in the data set on Plasmodium falciparum. For the same compound, in the data set with Mus musculus [8], the outcome was inactive. The Survival in the data set with Mus musculus [3] came to 16 days.
On to `N=C(N)c1ccc(OCCCCCOc2ccc(C(=N)N)cc2)cc1` [PENTAMIDINE], for which the result in the data set on Mus musculus [7] was inactive. In the data set with Mus musculus [6], this compound displayed a Survival of over 42.75 days.
In the case of `CONC(=N)c1ccc(-c2ccc(-c3ccc(C(=N)NOC)cc3)cc2)cc1`, the results for the IC50 (in data set [5]; in the data set with Plasmodium falciparum; in the data set on L6) were 13.8 µM, 0.371 µM and 118 µM, respectively. In addition, the result with Mus musculus [9] was inactive.
For `CONC(=N)c1ccc(-c2ccc(-c3ccc(C(=N)NOC)cn3)cc2)nc1`, the half-maximal inhibitory concentration (IC50) in [5] is 82.9 µM; in the data set on Plasmodium falciparum, 1.2 µM; in the data set on L6 it was over 158 µM. Moreover, in the data set on Mus musculus [8], the outcome was inactive. This compound showed a Survival in the data set with Mus musculus [3] of 12 days. Also, in data set [4], the half-life was over 1.5 h.
As to `N=C(N)c1ccc(-c2ccc(-c3ccc(C(=N)N)cc3)cc2)cc1`, the results for the IC50 (in data set [5]; in the data set with Plasmodium falciparum) were 0.005 µM and 0.001 µM, respectively. The Survival in the data set with Mus musculus [6] is over 47.75 days.
On to `CO/N=C(/N)c1ccc(-c2ccc(-c3ccc(C(=N)NOC)cc3)nc2)cc1`, for which the half-maximal inhibitory concentration (IC50) was 34.7 µM in data set [5], 3.2 µM in the data set on Plasmodium falciparum and over 166 µM with L6. In addition, the outcome in the data set with Mus musculus [8] was inactive. In the data set on Mus musculus [3], this compound had a Survival of over 42.75 days. In addition, the half-life in data set [4] is 0.917 h.
Turning to `CONC(=N)c1ccc(-c2cnc(-c3ccc(C(=N)NOC)cc3)nc2)cc1`, the IC50 in [5] was 49 µM; in the data set on Plasmodium falciparum, 5.7 µM; in the data set with L6 it was over 177 µM. Moreover, in the data set on Mus musculus [8], the outcome was inactive. For the same compound, in the data set with Mus musculus [3], the Survival came to 12.5 days. The half-life in data set [4] was over 1.5 h.
As to `CONC(=N)c1ccc(-c2ccc(-c3ccc(C(=N)NOC)cc3)c(C(F)(F)F)c2)cc1`, the IC50 turned out to be 36.9 µM in data set [5], 3.8 µM in the data set on Plasmodium falciparum and 42.2 µM in the data set with L6. Also, the result in the data set on Mus musculus [8] was inactive. Also, in the data set with Mus musculus [3], the Survival was determined as 7.25 days.
For `CONC(=N)c1ccc(-c2ccc(-c3ccc(C(=N)NOC)cc3)c(F)c2)cc1`, the IC50 in [5] is 51.5 µM; in the data set on Plasmodium falciparum it was 4.2 µM; in the data set on L6, 8.5 µM. In addition, in the data set on Mus musculus [8], the outcome was inactive. In the data set on Mus musculus [3], this compound showed a Survival of 37.25 days. This compound displayed a half-life in data set [4] of over 1.5 h.
Regarding `N=C(NO)c1ccc(-c2ccc(-c3ccc(/C(N)=N\O)cc3)cc2)cc1`, the values for the IC50 (in [5]; with Plasmodium falciparum; in the data set on L6) were 22.8 µM, over 11.8 µM and over 211 µM, respectively. Further, in the data set with Mus musculus [9], the result was inactive. The Survival with Mus musculus [10] came to 24.75 days.
With `N=C(N)c1ccc(-c2ccc(-c3ccc(C(=N)N)cc3)c(C(F)(F)F)c2)cc1`, the IC50 in [5] amounted to 0.048 µM; in the data set with Plasmodium falciparum, 0.015 µM; in the data set with L6, 9.4 µM. For the same compound, in the data set with Mus musculus [1], the result was inactive. Further, in the data set with Mus musculus [2], the Survival stood at 17.25 days.
As to `N=C(N)c1ccc(-c2ccc(-c3ccc(C(=N)N)cc3)nc2)cc1`, the IC50 in data set [5] is 0.002 µM; in the data set with Plasmodium falciparum, 0.01 µM. Further, in the data set with Mus musculus [7], the result was Active. Besides, the Survival in the data set on Mus musculus [6] is over 60 days; with Mus musculus [2], over 42 days.
For `N=C(N)c1ccc(-c2ccc(-c3ccc(C(=N)N)cc3)o2)cc1` [FURAMIDINE], the result in the data set with Mus musculus [7] and in the data set on Mus musculus [1] was inactive. Besides, the Survival was over 52.5 days with Mus musculus [6] and 35.5 days with Mus musculus [2].
For `N=C(NO)c1ccc(-c2ccc(-c3ccc(/C(N)=N\O)cc3)nc2)cc1`, the values for the IC50 (in data set [5]; with Plasmodium falciparum; in the data set with L6) were 9.3 µM, 7.6 µM and over 184 µM, respectively. Moreover, the Survival in the data set on Mus musculus [10] is over 35.75 days.
With `CO/N=C(\N)c1ccc(-c2ccc(-c3ccc(C(=N)NOC)cc3)cc2)o1`, the results for the IC50 (in data set [5]; with Plasmodium falciparum; in the data set on L6) were 24 µM, 1.6 µM and over 205 µM, respectively. The result in the data set on Mus musculus [8] was inactive. Also, the Survival with Mus musculus [3] came out at 6.25 days.
For `N=C(N)c1ccc(-c2ccc(-c3ccc(C(=N)N)cn3)cc2)nc1`, the figures for the IC50 (in data set [5]; in the data set on Plasmodium falciparum) were 0.047 µM and 0.01 µM, respectively. In the data set with Mus musculus [2], this compound displayed a Survival of over 60 days.
The compound `CON=C(N)c1ccc(-c2ccc(-c3ccc(C(N)=NOC)cc3)cc2)cc1` yielded a Survival in the data set with Mus musculus [10] of 20.75 days. The half-life in data set [4] was over 1.5 h.
Take `N=C(NO)c1ccc(-c2ccc(-c3ccc(/C(N)=N\O)cc3)cc2F)cc1`: the concentration for half-maximal inhibition (IC50) in the data set on Plasmodium falciparum stood at 0.925 µM; in the data set on L6, 29.1 µM. In addition, the result in the data set with Mus musculus [8] was inactive. This compound also registered a Survival in the data set with Mus musculus [3] of 22.25 days.

What is called IC50 is the concentration needed to halve the response being measured. Read a low IC50 as greater potency in that assay. As usually defined, the half-life is how long it takes for the measured level to halve. High values mean slow loss, low ones fast loss.
